Consider ten molecules from ChEMBL document CHEMBL4190269, “Design, synthesis and biological evaluation of novel 6-substituted pyrrolo [3,2-d] pyrimidine analogues as antifolate antitumor agents” (2017).

Active and inactive are the calls of the source. The rule behind the calls is not given here.

Assay [1] concerns A549. In words: Cell cycle arrest in human A549 cells assessed as accumulation at G1 phase at 1 uM after 72 hrs by propidium iodide staining based flow cytometry (reference value: 40.9%). It is filed as functional. In short, it runs like this: (§1)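 A549 cells treated 72 h in RPMI1640 with 10% dFBS and 2 nM LCV. Washed twice in ice-cold PBS and fixed in 70% ethanol at 4 °C overnight. Stained ≥20 min at room temperature in the dark with 50 μg/mL PI and 100 μg/mL RNase. Phase percentages from 1 × 10^4 cells by flow cytometry. DMSO-treated cells as reference.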
Background: Flow cytometry measures light scatter and fluorescence of single cells or particles in a stream.

For assay [2], the system named is HCT-116. Description: Antiproliferative activity against human HCT116 cells after 48 hrs by MTS assay. Type of assay: functional. Conditions: HCT-116, 48 h. A general note: Formazan colour is commonly taken as a measure of viable cells.
Assay [3] deals with A549. Description: Antiproliferative activity against human A549 cells after 48 hrs by MTS assay. Type of assay: functional. The note with it: A549, 48 h. An outline of the steps: (§2)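 Cells in RPMI-1640 or DMEM with 10% FBS, 37 °C, 5% CO2. Exponentially growing cells seeded at 5 × 10^3 per well and grown 12 h. Compounds added at 10 nM to 100 μM for 48 h. MTS reagent added for 3 h, then OD read at 490 nm. 0.1% DMSO as control. Mean viability from three independent experiments.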

Assay [4] deals with HeLa. Description: Antiproliferative activity against human HeLa cells after 48 hrs by MTS assay. Type of assay: functional. An outline of the steps: as §2
The subject of assay [5] is HT-29. In words: Antiproliferative activity against human HT-29 cells after 48 hrs by MTS assay. Type of assay: functional. The note with it: HT-29, 48 h. An outline of the steps: as §2
The test system of assay [6] is A549. Description: Cell cycle arrest in human A549 cells assessed as accumulation at G2 phase at 1 uM after 72 hrs by propidium iodide staining based flow cytometry (reference value: 7.8%). Type of assay: functional. An outline of the steps:
as §1

Assay [7] has as its system NCI-H1299. In words: Antiproliferative activity against human NCI-H1299 cells after 48 hrs by MTS assay. Conditions: NCI-H1299, 48 h. It is filed as functional. In short, it runs like this:
as §2

In assay [8] the test system is HL-60. Description: Antiproliferative activity against human HL60 cells after 48 hrs by MTS assay. Type of assay: functional. Conditions: HL-60, 48 h. In short, it runs like this:
as §2

Assay [9] has as its system A549. In words: Cell cycle arrest in human A549 cells assessed as accumulation at S phase at 1 uM after 72 hrs by propidium iodide staining based flow cytometry (reference value: 51.3%). It is filed as functional. An outline of the steps:
as §1

Assay [10] addresses T1, Dihydrofolate reductase (Homo sapiens) (UniProt P00374).
T1 sequence (whole entry): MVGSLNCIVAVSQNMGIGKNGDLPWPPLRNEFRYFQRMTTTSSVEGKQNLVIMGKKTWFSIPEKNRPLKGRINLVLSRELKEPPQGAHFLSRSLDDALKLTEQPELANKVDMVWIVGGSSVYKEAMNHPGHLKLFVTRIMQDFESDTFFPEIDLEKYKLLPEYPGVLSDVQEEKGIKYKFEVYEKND
In words: Inhibition of recombinant human DHFR at 100 uM using dihydrofolate as substrate in presence of NADPH by spectrophotometric method relative to control. In short, it runs like this: (§3)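 Recombinant human DHFR assayed with 0.1 mM dihydrofolate, 0.3 mM NADPH and 100 mM KCl, pH 7.5, 32 °C. Reaction started by adding enzyme and followed as OD change at 340 nm. Percent inhibition recorded at 1, 10 and 100 μM.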

The subject of assay [11] is HL-60. Description: Antiproliferative activity against human HL60 cells up to 1000 uM after 48 hrs in presence of excess of thymidine by MTS assay. It is filed as functional, cell-based.
Assay [12] has as its system A549. In words: Induction of apoptosis in human A549 cells assessed as early apoptotic cells at 1 uM after 72 hrs by Annexin V-FITC/propidium iodide staining based flow cytometry (reference value: 0.32%). Type of assay: functional. In short, it runs like this:
(§4)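 A549 cells exposed 72 h in RPMI with 10% dFBS and 2 nM LCV, with an untreated control. Harvested by trypsinization and washed twice in cold PBS. Stained with annexin V-FITC/PI and ≥1 × 10^4 cells analyzed by flow cytometry. Quadrants: LR early apoptosis, UR late apoptosis/necrosis, UL dead, LL viable.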

The subject of assay [13] is A549. Description: Cell cycle arrest in human A549 cells assessed as accumulation at S phase at 10 uM after 72 hrs by propidium iodide staining based flow cytometry (reference value: 51.3%). Type of assay: functional. In short, it runs like this:
as §1

Assay [14] has as its system A549. In words: Induction of apoptosis in human A549 cells assessed as early apoptotic cells at 10 uM after 72 hrs by Annexin V-FITC/propidium iodide staining based flow cytometry (reference value: 0.32%). It is filed as functional. An outline of the steps: as §4
Assay [15] has as its system A549. In words: Induction of apoptosis in human A549 cells assessed as necrotic cells at 10 uM after 72 hrs by Annexin V-FITC/propidium iodide staining based flow cytometry (reference value: 3.58%). It is filed as functional. An outline of the steps: as §4
The test system of assay [16] is A549. In words: Cell cycle arrest in human A549 cells assessed as accumulation at G2 phase at 10 uM after 72 hrs by propidium iodide staining based flow cytometry (reference value: 7.8%). Type of assay: functional. An outline of the steps: as §1
Assay [17] has as its system A549. Description: Induction of apoptosis in human A549 cells assessed as late apoptotic cells at 10 uM after 72 hrs by Annexin V-FITC/propidium iodide staining based flow cytometry (reference value: 1.24%). Type of assay: functional. An outline of the steps: as §4
Assay [18] addresses T1, Dihydrofolate reductase (Homo sapiens). In words: Inhibition of recombinant human DHFR at 1 to 10 uM using dihydrofolate as substrate in presence of NADPH by spectrophotometric method. In short, it runs like this:
as §3

For assay [19], the system named is HL-60. Description: Antiproliferative activity against human HL60 cells up to 1000 uM after 48 hrs in presence of excess of adenosine and AICA by MTS assay. It is filed as functional, cell-based.
Assay [20] relates to A549. In words: Cell cycle arrest in human A549 cells assessed as accumulation at G1 phase at 10 uM after 72 hrs by propidium iodide staining based flow cytometry (reference value: 40.9%). It is filed as functional. An outline of the steps:
as §1

The test system of assay [21] is A549. In words: Induction of apoptosis in human A549 cells assessed as live cells at 1 uM after 72 hrs by Annexin V-FITC/propidium iodide staining based flow cytometry (reference value: 94.86%). It is filed as functional. An outline of the steps: as §4
Assay [22] concerns A549. Description: Induction of apoptosis in human A549 cells assessed as live cells at 10 uM after 72 hrs by Annexin V-FITC/propidium iodide staining based flow cytometry (reference value: 94.86%). Type of assay: functional. In short, it runs like this:
as §4

In assay [23] the test system is A549. In words: Inhibition of colony formation in human A549 cells at 20 uM treated for 48 hrs followed by compound washout measured after 8 days by Giemsa staining based assay. It is filed as functional, cell-based. In short, it runs like this:
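About 100 A549 cells per well plated and kept 24 h in RPMI with 10% dFBS and 2 nM LCV at 37 °C, 5% CO2. Compound at 0-20 μM added for 48 h, then medium replaced with drug-free medium for 8 days. Colonies fixed in methanol 30 min, Giemsa-stained 30 min, then counted.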

The test system of assay [24] is A549. Description: Induction of apoptosis in human A549 cells assessed as necrotic cells at 1 uM after 72 hrs by Annexin V-FITC/propidium iodide staining based flow cytometry (reference value: 3.58%). It is filed as functional. In short, it runs like this:
as §4

The test system of assay [25] is A549. In words: Induction of apoptosis in human A549 cells assessed as late apoptotic cells at 1 uM after 72 hrs by Annexin V-FITC/propidium iodide staining based flow cytometry (reference value: 1.24%). Type of assay: functional. In short, it runs like this: as §4

Turning to `CN(Cc1cnc2nc(N)nc(N)c2n1)c1ccc(C(=O)N[C@@H](CCC(=O)O)C(=O)O)cc1` [METHOTREXATE], the figures for the Activity in assay [1], in assay [6] and in assay [9] were 62%, 0% and 38%, respectively. Moreover, the GI50 is 0.13 µM in assay [2]; 0.014 µM in assay [3]; above 100 µM in assay [4]; above 100 µM in assay [5]; 0.072 µM in assay [7]; 0.038 µM in assay [8].

With `Nc1nc2cc(CCc3ccc(C(=O)N[C@@H](CCC(=O)O)C(=O)O)cc3)[nH]c2c(=O)[nH]1`, the inhibition in assay [10] was 66.7%. For the same molecule, the outcome in assay [11] and in assay [19] was Active. The Activity stood at 0.39% in assay [12]; 45.6% in assay [13]; 4.4% in assay [14]; 3.56% in assay [15]; 19.4% in assay [16]; 3.21% in assay [17]. Also, the Activity turned out to be 33.7% in assay [1]; 35% in assay [20]; 94.08% in assay [21]; 88.02% in assay [22]; 4.46% in assay [24]; 15% in assay [6]. Further, the Activity in assay [25] is on record as 1.07%; in assay [9], 51.3%. In addition, the inhibition entry in [18] and in assay [23] was “Active” in each case. For the same molecule, the GI50 in assay [2] was found to be 54.6 µM; in assay [3] it was 0.73 µM; in assay [4] it was 73.1 µM; in assay [5], 99.1 µM; in assay [7], 1.72 µM; in assay [8], 8.92 µM.

For the molecule `Nc1nc2c(Br)c(CNc3ccc(C(=O)N[C@@H](CCC(=O)O)C(=O)O)cc3)[nH]c2c(=O)[nH]1`, the GI50 in assay [2] is above 100 µM; in assay [3], 83 µM; in [4], above 100 µM; in [5], above 100 µM; in assay [7] it was above 100 µM; in assay [8] it was 40.1 µM.

Regarding `CN(Cc1cc2nc(N)[nH]c(=O)c2[nH]1)c1ccc(C(=O)N[C@@H](CCC(=O)O)C(=O)O)cc1`, the GI50 in [2], in assay [3], in assay [4], in [5], in assay [7] and in [8] was above 100 µM throughout.

Take `Cn1c(CNc2ccc(C(=O)N[C@@H](CCC(=O)O)C(=O)O)cc2)cc2nc(N)[nH]c(=O)c21`: the GI50 is above 100 µM in assay [2]; 46 µM in [3]; 94.4 µM in assay [4]; above 100 µM in [5]; 51.3 µM in assay [7]; 13.5 µM in assay [8].

Regarding `CCN(Cc1cc2nc(N)[nH]c(=O)c2[nH]1)c1ccc(C(=O)N[C@@H](CCC(=O)O)C(=O)O)cc1`, the GI50 in assay [2], in [3], in assay [4], in assay [5], in [7] and in assay [8] was above 100 µM each time.

Turning to `C=CCn1c(CNc2ccc(C(=O)N[C@@H](CCC(=O)O)C(=O)O)cc2)cc2nc(N)[nH]c(=O)c21`, the GI50 is above 100 µM in [2]; 57.3 µM in assay [3]; 82.7 µM in [4]; 98.5 µM in assay [5]; 68.4 µM in assay [7]; 15.5 µM in assay [8].

For the molecule `Nc1nc2cc(CNc3ccc(C(=O)N[C@@H](CCC(=O)O)C(=O)O)cc3)[nH]c2c(=O)[nH]1`, the 50% growth inhibitory concentration (GI50) is above 100 µM in [2]; 79 µM in assay [3]; 85.1 µM in assay [4]; above 100 µM in assay [5]; 73.1 µM in assay [7]; 47.4 µM in assay [8].

Regarding `Nc1nc2c(I)c(CNc3ccc(C(=O)N[C@@H](CCC(=O)O)C(=O)O)cc3)[nH]c2c(=O)[nH]1`, the GI50 in assay [2] is above 100 µM; in assay [3] it was above 100 µM; in [4] it was above 100 µM; in [5], above 100 µM; in assay [7], above 100 µM; in assay [8], 54.2 µM.

As to `C#CCN(Cc1cc2nc(N)[nH]c(=O)c2[nH]1)c1ccc(C(=O)N[C@@H](CCC(=O)O)C(=O)O)cc1`, the GI50 in assay [2], in assay [3], in assay [4], in assay [5], in assay [7] and in [8] was above 100 µM each time.

In general, GI50 refers to the concentration at which growth is held to half of that of the control. A low value points to greater sensitivity of the cells. As a reminder, the inhibition is the percentage by which the read-out fell short of the control.
